From PubChem
NR2E3 ag-1: NR2E3 (human) agonism; Q9Y5X4; GST-NR2E3/biotin-RetCOR TR-FRET, 1536-well; inhibition of corepressor binding, % at 4.78 µM; 0.12% of 320,000 active; AID 2300;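 active means percent inhibition above the cutoff of mean plus 3 SD of all tested compounds, set per screening campaign, cut at about 20% in these data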;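 further: 0% = DMSO wells and 100% = biotin wells as full block of FRET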
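Material: NR2E3–RetCOR corepressor complex / Amount: 1.35 nM GST-NR2E3 / Medium: Tris pH 7.5 / Compound: single nominal compound dose of 4.8 µM / Incubation: 5 h at 4 °C / Technique: TR-FRET, Eu(K)-anti-GST donor, streptavidin-D2 acceptor, ex 340, em 617/671 nm / Read-out basis: percent loss of FRET ratio relative to control wells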
NR2E3 ag-2: agonists of human NR2E3 nuclear receptor; CHO-S Gal4-NCOR/VP16-NR2E3 two-hybrid, luciferase; 0.35% of 360,000 active; Q9Y5X4; AID 602229; inhibition of corepressor binding, % at 3.98 µM;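 active means inhibition above the mean of all tested compounds plus 3 SD, cut at about 70% in these data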;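 further: 0% = DMSO with NR2E3 transfected cells and 100% = cells lacking NR2E3 construct; higher means lower luciferase signal from less NR2E3 corepressor binding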
CHT block: inhibitors of human choline transporter CHT; Q9GZV3; CHT-expressing cells, membrane potential dye, choline response; hits give low values; B-score at 10 µM; 0.86% of 310,000 active;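 active means B-score over 3 SD under the library average, and starting fluorescence ratio not unusually high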;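 further: choline stimulus applied at its EC90 after an EC20 pre-addition; B-score computed on integrated fluorescence ratio after choline addition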
COUP-TFII inh: inhibitors of human COUP-TFII (NR2F2). HEK293T NGFI-A luciferase reporter, luminescence. inhibition, % at 8.6 µM. 0.7% of 370,000 active. AID 686940;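 active means inhibition above a per-plate cutoff, mean inhibition of test wells between control levels plus 3 SD, cut at about 38% in these data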;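 further: cells cotransfected with COUP-TFII expression vector driving the NGFI-A reporter; 0% = median of COUP-TF2 test wells and 100% = reporter-only cells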
Target sequence (P24468 whole entry, looked up): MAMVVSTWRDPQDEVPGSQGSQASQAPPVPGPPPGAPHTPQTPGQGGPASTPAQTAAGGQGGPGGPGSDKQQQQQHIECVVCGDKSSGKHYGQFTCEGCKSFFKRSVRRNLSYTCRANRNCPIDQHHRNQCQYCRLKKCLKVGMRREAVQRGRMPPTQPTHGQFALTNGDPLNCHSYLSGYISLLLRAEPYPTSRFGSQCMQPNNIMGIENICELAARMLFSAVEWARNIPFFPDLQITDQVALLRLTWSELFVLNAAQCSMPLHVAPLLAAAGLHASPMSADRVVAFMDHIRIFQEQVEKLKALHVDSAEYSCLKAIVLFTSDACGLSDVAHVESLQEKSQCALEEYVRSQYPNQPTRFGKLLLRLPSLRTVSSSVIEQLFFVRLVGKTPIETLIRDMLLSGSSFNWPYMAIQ
GalR3 antagonist: antagonists of human GalR3; O60755; HEK293 GalR3-CNG cAMP membrane potential fluorescence; galR3 body fused to GalR1 C-terminus; inhibition, % at 3 µM; 0.44% of 360,000 active; AID 651719;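 active means inhibition above the screen-wide average plus 3 SD, cut at about 13% in these data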;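 further: forskolin and galanin both at EC90 stimulate the cells; cAMP rise reported by CNG channel membrane potential dye signal; 0% = forskolin plus galanin with DMSO and 100% = forskolin alone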
CHT PAM: human CHT allosteric activation | 0.49% of 310,000 active | B-score at 10 µM | CHT-expressing cells, membrane potential dye, choline EC20; hits give high values; LV-AA mutant CHT in HEK293 cells | AID 488977;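 active means initial fluorescence not abnormally high and integrated response B-score, plate-corrected, over 3 SD above library mean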
CHT inh conf: human CHT inhibition, confirmatory screen; shares compounds with CHT block; CHT activity remaining % of control (hits give low values), % at 10 µM; 70% of 2,400 active; CHT-expressing cells, choline membrane potential dye; LV-to-AA substituted CHT, HEK293 cells;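 active means choline transporter activity left, mean of duplicates at 10 µM, below buffer-only control mean minus 3 SD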;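 further: depolarization triggered by choline at its EC90 following an EC20 pre-addition; 0% = hemicholinium-3 full block and 100% = buffer-only control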
HEK293 CHT ctr: counter-screen for CHT inhibitors: effect in parental HEK293 cells | shares compounds with CHT block | membrane potential dye, choline response; active = decrease or increase beyond buffer ±3SD | membrane potential ratio readout (active if shifted either direction beyond buffer ±3SD; no single direction) at 10 µM | 4% of 2,400 active | AID 493222;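 further: parental cells lack the transporter so any hit is non-specific; ratio is peak minus trough fluorescence over baseline after EC90 choline challenge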
* marks the source's active call; other numbers are inactive results; i = inactive; · = no result given. Hits are enriched below; roughly 2.3% of the tested compounds scored in any of these assays.

SMILES	NR2E3 ag-1	NR2E3 ag-2	CHT block	COUP-TFII inh	GalR3 antagonist	CHT PAM	CHT inh conf	HEK293 CHT ctr
Cc1ccc(C(=O)NCCN2C(=O)C3C4C=CC(C4)C3C2=O)cc1 (stereo not given)	·	·	·	0	·	·	·	·
O=C(CC1Nc2cccc3cccc(c23)NC1=O)Nc1ccc(F)cc1 (stereo not given)	-5	-32	-5.1*	1	-6	i	i	i
CC1=C(C(=O)OCCOc2ccccc2)C(c2ccsc2)NC(=O)N1C (stereo not given)	1	4	-6.5*	21	-7	i	50%*	i
CC(C)(C)C1CCc2c(sc(NC(=O)CSc3ncn[nH]3)c2C#N)C1 (stereo not given)	-2	-60	i	-4	-3	i	·	·
Cc1ccc(C)c(C(=O)CSc2nc(C)cc(=O)[nH]2)c1	0	2	i	7	-2	i	·	·
Cc1cccc(-c2cccc3c4c([nH]c23)[C@@H]2C[C@H](N(C)C(=O)Nc3ccccc3C)[C@H]([C@H](C)O)C(=O)N2CC4)c1	·	·	·	5	·	·	·	·
CC(C)CCSc1cc(NCCO)c([N+](=O)[O-])c2nonc12	7	-12	-5.8*	12	1	i	i	i
CC(NC(=O)C1c2ccccc2Oc2ccccc21)C1CCCO1 (stereo not given)	-7	-18	-5.7*	9	-1	i	68%*	i
Cc1cc(C)nc(NS(=O)(=O)c2ccc(N3C(=O)c4ccccc4C3=O)cc2)n1	-3	-11	i	7	0	i	·	·
Cc1ccc(C(=O)NC2CCCCC2)cc1S(=O)(=O)N1CCCC1	4	-23	-6*	-22	-2	i	61%*	i
CC(C)CNC(=O)OCc1cn(Cc2cc(F)ccc2F)nn1	·	·	·	6	·	·	·	·
CCCCCn1c(CN2CCCCC2C)nc2c1c(=O)n(C)c(=O)n2C (stereo not given)	-2	-37	-5*	11	-5	i	45%*	i
Cc1cccc(NC(=O)NN(C(=O)c2ccccc2Cl)C(C)(C)C)c1	·	·	·	-19	·	·	·	·
Cc1ccc(OCCN2CCN(C)CC2)c([N+](=O)[O-])c1	-2	-13	i	-18	0	i	·	·
O=C(Nc1ccc(Br)cc1)O[C@@H]1CC[C@@]23CCCN2C(=O)CCC[C@H]3C1	·	·	·	7	·	·	·	·
Cc1noc(NS(=O)(=O)c2ccc(NC(=O)c3cc(=O)c4ccccc4o3)cc2)c1C	-1	-31	i	-9	2	i	·	·
COC(=O)c1cccc(NS(C)(=O)=O)c1C	0	-8	i	1	-4	i	·	·
CCn1cc(/C=C(\NC(=O)c2ccccc2F)C(=O)N2CCOCC2)c2ccccc21	1	10	-5.1*	·	·	i	46%*	i
CC1(C)Cc2c(C#N)c(N3CCCC3)nc(-c3ccco3)c2CO1	0	-19	i	-12	-3	i	·	·
Cc1ccc(-c2csc(NC(=O)c3ccc(Br)cc3)c2C(=O)O)cc1	0	-8	-5.3*	2	-3	i	51%*	i
Cc1ccc(C(=O)N2CCN(c3ccc(NC(=S)NC(=O)c4cccs4)cc3)CC2)cc1	2	-2	i	11	0	i	·	·
Cc1ccc(S(=O)(=O)CC(O)COc2ccc(F)cc2Cl)cc1 (stereo not given)	2	30	-6.6*	-5	-8	i	54%*	i
Cc1cccn2c(=O)c(C=O)c(N3CCN(c4ccccc4)CC3)nc12	4	-20	i	9	2	i	·	·
N/C(=N\OC(=O)c1ccc2ccccc2c1)c1ccncc1	3	-111	i	-48	-1	i	·	·
Cc1n[nH]c(C)c1Sc1ccccc1N=Cc1cc(Cl)cc([N+](=O)[O-])c1O	-4	-16	-7.9*	·	·	i	36%*	i
SMILES	NR2E3 ag-1	NR2E3 ag-2	CHT block	COUP-TFII inh	GalR3 antagonist	CHT PAM	CHT inh conf	HEK293 CHT ctr
CCCCC[C@H](O)/C=C/[C@@H]1[C@@H](C/C=C\CCCC(=O)OC)[C@@H](O)C[C@H]1O	-1	1	i	·	·	i	·	·
O=c1c2ccccc2nc(SCc2ccncc2)n1CC1CCCO1 (stereo not given)	2	-24	-5*	23	3	i	38%*	i
O=C(NC1CCCCC1)N1CCN(c2ccc(Cl)cc2)CC1	2	16	-5.8*	4	-1	i	i	i
Cc1cccc(C(=O)Nc2cccc(OCC(=O)O)c2)c1	2	-7	-5*	-7	4	i	57%*	i
Cc1cccc(CCNC(=O)C2CCCN(c3ncnc4c3nc3n4CCCCC3)C2)c1 (stereo not given)	-3	-14	-7.6*	-2	-5	i	19%*	i
O=C(Nc1cccc(CNCCc2c[nH]c3ccccc23)c1)c1ccccc1Cl	-1	5	-6.3*	-3	-15	i	31%*	i
CN1C(=O)CC(c2ccccc2)CC1=O	3	-8	-13*	13	0	i	i	i
COc1ccc(NC(=O)c2ccc3c(c2)C(=O)N(Cc2cccnc2)C3=O)cc1	4	-10	i	-17	-3	i	·	·
Cn1c2c(c3ccccc31)CCN1CCC[C@]21c1ccccc1	-3	-36	-5.1*	6	-14	i	i	i
Cc1cccc(N2CCN(C(=O)COc3cc(=O)n(C)c4ccccc34)CC2)c1C	0	12	-13*	14	-4	i	31%*	i
Cc1oc(C(=O)O)cc1COc1ccc2c3c(c(=O)oc2c1C)CCC3	-1	22	-6.6*	8	-4	i	43%*	i
CN(C)CCn1c(NCc2ccc3c(c2)OCO3)nc2ccccc21	·	2	i	-14	-10	i	·	·
CCc1c(C)nc2ncnn2c1NCCc1ccccc1	1	32	-5.2*	24	-5	i	47%*	i
CC1CCCC(NC(=O)CCNC(=O)c2ccc(Br)cc2)C1C (stereo not given)	-1	-12	-5.1*	-18	-3	i	i	i
O=C1ON=C(c2ccccc2)/C1=C/c1ccc(O)c(O)c1	-2	-51	-6.8*	6	-9	i	33%*	i
CCOC(=O)[C@@]12CCC3=C1N(CCC3)C(=O)[C@H](CC(=O)N1CCSCC1)C2	·	·	·	6	·	·	·	·
O=C(Nc1cc([N+](=O)[O-])ccc1O)c1cccc([N+](=O)[O-])c1	-1	-48	-5.4*	24	-8	i	10%*	i
